Experimental data published in ChEMBL document CHEMBL1153859, “Analogs of JHU75528, a PET ligand for imaging of cerebral cannabinoid receptors (CB1): development of ligands with optimized lipophilicity and binding affinity” (Eur J Med Chem, 2009).
Active and inactive are the calls of the source. The calls are words filed in the database; no cut-off is given here.

Tests used:
[1] = Octanol-phosphate buffer partition coefficient, log D at pH 7.4 by shake-flask method; assay type: physicochemical
How it was run: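 Octanol/phosphate buffer (pH 7.4) partition by conventional shake-flask; logD7.4 reported as mean ± S.D. of independent assays.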

Cannabinoid receptor 1 [2] = target: T1, Cannabinoid receptor 1 (Homo sapiens, UniProt P21554); assay: biochemical; assay type: cell-based, HEK293
T1 sequence (P21554 whole entry): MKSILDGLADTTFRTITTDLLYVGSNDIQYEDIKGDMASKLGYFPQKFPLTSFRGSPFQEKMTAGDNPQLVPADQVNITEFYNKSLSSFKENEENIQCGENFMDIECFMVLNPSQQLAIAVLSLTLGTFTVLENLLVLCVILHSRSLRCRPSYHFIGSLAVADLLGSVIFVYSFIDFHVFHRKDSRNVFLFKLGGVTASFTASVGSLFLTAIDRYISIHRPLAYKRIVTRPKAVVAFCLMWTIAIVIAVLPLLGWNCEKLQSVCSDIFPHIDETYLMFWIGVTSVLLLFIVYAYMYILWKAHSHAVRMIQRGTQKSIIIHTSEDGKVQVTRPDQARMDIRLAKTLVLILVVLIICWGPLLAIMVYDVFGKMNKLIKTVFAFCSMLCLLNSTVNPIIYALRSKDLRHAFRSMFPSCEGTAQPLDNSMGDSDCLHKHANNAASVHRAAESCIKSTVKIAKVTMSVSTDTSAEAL

[3] = system: Cannabinoid receptor 1 (Macaca mulatta); assay: Binding affinity to Rhesus monkey CB1 receptor assessed as binding potential; conditions: tested as the 11C-labelled form
[4] = target: Cannabinoid receptor 1 (Mus musculus) (UniProt P47746); assay: Antagonist activity at CB1 receptor in C57/BL6 mouse striatum assessed as blockade of WIN-55212-2 induced inhibition of glutamate release at 3 uM by electrophysiology; assay type: functional, tissue-based
Sequence of Cannabinoid receptor 1 (Mus musculus) (P47746 whole entry): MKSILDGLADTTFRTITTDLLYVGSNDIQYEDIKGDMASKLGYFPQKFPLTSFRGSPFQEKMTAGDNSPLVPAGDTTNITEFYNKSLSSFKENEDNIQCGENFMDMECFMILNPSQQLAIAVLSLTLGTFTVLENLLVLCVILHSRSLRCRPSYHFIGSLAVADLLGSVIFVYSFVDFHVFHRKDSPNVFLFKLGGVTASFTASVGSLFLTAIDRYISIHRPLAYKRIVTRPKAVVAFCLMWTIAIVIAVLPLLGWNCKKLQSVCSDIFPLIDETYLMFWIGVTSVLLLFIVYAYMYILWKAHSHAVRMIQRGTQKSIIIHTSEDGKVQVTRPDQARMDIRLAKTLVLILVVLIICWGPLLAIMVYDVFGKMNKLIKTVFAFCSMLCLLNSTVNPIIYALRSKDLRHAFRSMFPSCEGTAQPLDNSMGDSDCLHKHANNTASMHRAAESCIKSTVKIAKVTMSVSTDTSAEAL

Mus musculus [5] = assay: Binding affinity to CB1 receptor in CD1 mouse brainstem at 200 uCi, iv after 60 mins in presence of rimonabant; assay type: functional, organism-based; conditions: tested as the 11C-labelled form
How it was run: (§1)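 Controls got vehicle. 15 min later [11C] tracer (~7.4 MBq, ~200 μCi; ~300 GBq/μmol) was given i.v.; n=3 per group. Brains were harvested at 60 min and regions dissected on ice, then γ-counted against injectate standards as %ID/g tissue. Single-factor ANOVA, p ≤ 0.05.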

Mus musculus [6] = assay: Binding affinity to CB1 receptor in CD1 mouse hippocampus at 200 uCi, iv after 60 mins in presence of rimonabant; assay type: functional, organism-based; conditions: tested as the 11C-labelled form; how it was run: as §1
Cannabinoid receptor 1 [7] = target: T1, Cannabinoid receptor 1; assay: Binding affinity to human CB1 receptor assessed as binding potential

SMILES | logD [1] | Ki (Cannabinoid receptor 1 [2]) [nM] | further results
N#Cc1c(C(=O)NN2CCCCC2)nn(-c2ccc(Cl)cc2Cl)c1-c1ccc(OCF)cc1 | 2.9 | 10.3 | –
COc1ccc(-c2c(C#N)c(C(=O)NN3CCCCC3)nn2-c2ccc(Cl)cc2Cl)cc1 [JHU-75528] | – | 11 | Activity [3]: 0.6; Activity [4]: Active
COc1ccc(-c2c(C#N)c(C(=O)NN3CCCCC3)nn2-c2ccccc2Br)cc1 | 3.4 | 4.7 | –
N#Cc1c(C(=O)NN2CCCCC2)nn(-c2ccc(Cl)cc2Cl)c1-c1ccc(Br)cc1 | 3.7 | 14 | –
COc1ccc(-c2c(C(N)=O)c(C(=O)NN3CCCCC3)nn2-c2ccccc2Br)cc1 | 2.5 | > 10000 | –
COc1ccc(-c2c(C#N)c(C(=O)NN3CCCC3)nn2-c2ccc(Cl)cc2Cl)cc1 | – | 2 | Activity (Mus musculus [5]): Active; Activity (Mus musculus [6]): inactive
COc1ccc(-c2c(C#N)c(C(=O)NN3CCCCC3)nn2-c2ccc(F)cc2Br)cc1 | 2.9 | 32 | –
COc1ccc(-c2c(C#N)c(C(=O)NN3CCCCC3)nn2-c2ccc(F)cc2Cl)cc1 | 2.8 | 13 | –
N#Cc1c(C(=O)NN2CCOCC2)nn(-c2ccc(Cl)cc2Cl)c1-c1ccc(Br)cc1 | 3.1 | > 1000 | –
N#Cc1c(C(=O)NN2CCCCC2)nn(-c2ccc(Cl)cc2Cl)c1-c1ccc(Cl)cc1 | 3.5 | 24 | –
N#Cc1c(C(=O)NN2CCCCC2)nn(-c2ccc(Cl)cc2Cl)c1-c1ccc(I)cc1 | 3.9 | 33 | –
CCCCCCC(C)(C)c1cc(O)c2c(c1)OC(C)(C)[C@@H]1CC=C(CO)C[C@@H]21 | – | 1.5 | –
N#Cc1c(C(=O)NN2CCOCC2)nn(-c2ccc(Cl)cc2Cl)c1-c1ccc(I)cc1 | 3.2 | 131 | –
Cc1c(C(=O)NN2CCOCC2)nn(-c2ccc(Cl)cc2Cl)c1-c1ccc(I)cc1 | – | – | Activity (Cannabinoid receptor 1 [7]; tested as the 123I-labelled form): 0.21; Activity (Cannabinoid receptor 1 [7]; tested as the 124I-labelled form): 0.37
